Results published in PMC4398655 (Bioorganic & medicinal chemistry, 2015).
“Also recorded” adds a separate entry of the source. Read-outs that look alike come from different tables or passages of the source.

Key:
[1] = system: PC-3 prostate cancer cells; settings: 10 μM for 72 h, relative percent cell viability only; cited from earlier work
[2] = system: HCT-116 colon cancer cells; settings: 10 μM for 72 h, relative percent cell viability only; cited from earlier work
[3] = system: MCF-7 breast cancer cells; settings: 10 μM for 72 h, relative percent cell viability only; cited from earlier work
[4] = system: six human cancer cell lines (HCT-116, S1, DU-145, PC-3, MDA-MB-231, MCF-7); test: MTT cell cytotoxicity assay, panel of cancer cell lines; format: cell-based; settings: for IC50: Homo sapiens
Method in brief: (§1)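 Cell lines grown as adherent monolayers in DMEM with 10% FBS at 37°C, 5% CO2. Trypsinised cells seeded at 5×10^3 cells/well and exposed to test compound at 0.1 to 100 μM for 72 h. MTT (4 mg/ml) added for 4 h, formazan dissolved in DMSO, and absorbance read at 570 nm. IC50 derived from survival curves by the Bliss method. Mean±SD from at least three experiments, each in triplicate.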

[5] = system: HCT-116 colon cancer cells; test: Morphological analysis by microscopy, HCT-116; format: cell-based, human; settings: 68 h
Method in brief: (§2)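 Cells from the MTT setup, with and without test compound, were photographed at 68 h on an inverted microscope for each triplicate treatment. Images for the different concentrations were compared double-blind for cell size, shape and number.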

[6] = system: PC-3 prostate cancer cells; test: Morphological analysis by microscopy, PC-3; format: cell-based, human; settings: 68 h
Method in brief: as §2

[7] = system: PC-3 prostate cancer cells; test: MTT cell cytotoxicity assay, PC-3; format: cell-based; settings: Homo sapiens, 72 h, read-out: IC50 ± SD, PC3
Method in brief: as §1

[8] = system: HEK293/pcDNA3.1 human primary embryonic kidney cells; test: MTT cell cytotoxicity assay, HEK293/pcDNA3.1; format: cell-based; settings: HEK293, 72 h, read-out: IC50 ± SD, HEK 293/pcDNA.3.1
Method in brief: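 Empty-vector-transfected HEK293 cells, grown adherent in DMEM + 10% FBS at 37°C, 5% CO2, were trypsinised and seeded at 5×10³ cells/well. Test compound was added at 0.1–100 μM for 72 h. MTT solution (4 mg/ml) was then added for 4 h, and formazan was dissolved in DMSO and read at 570 nm. IC50 was derived from survival curves by the Bliss method; mean±SD from ≥3 experiments, each in triplicate.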

[9] = system: ABCB1 (P-glycoprotein, MDR1); test: MTT cell cytotoxicity assay, ABCB1 overexpressing cells; format: cell-based; settings: human, HEK293/ABCB1 cells (P-glycoprotein overexpressing)
[10] = read-out: mean IC50 values in all the cancer cell lines tested

CC(=O)/C=C(O)/C=C/c1ccc(O)c(O)c1 [VA-1, Hispolon]
activity against PC-3 (previous study) [1]: active | activity against HCT-116 (previous study) [2]: active | activity against MCF-7 (previous study) [3]: active

COc1cc(/C=C/C(=O)CC(C)=O)ccc1O [VA-2, hispolon methyl ether]
IC50 ([4]; read-out: observed mean IC50 values in colon and prostate cancer cell lines): 1.4 to 6.3 µM | morphological analysis (cell number, cell size) ([5]; 1 μM): marked reduction of cell number; also recorded: significant reduction of cell number | morphological analysis (cell number, cell size) ([6]; 1 μM): marked reduction of cell number; also recorded: significant reduction of cell number | activity against PC-3 (previous study) [1]: active | activity against HCT-116 (previous study) [2]: active | activity against MCF-7 (previous study) [3]: active

CC(=O)CC(=O)/C=C/c1ccc(O)cc1 [VA-3, dehydroxy hispolon]
activity against PC-3 (previous study) [1]: active | activity against HCT-116 (previous study) [2]: active | activity against MCF-7 (previous study) [3]: active

Cc1cc(/C=C/c2ccc(O)c(O)c2)on1 [VA-7]
IC50 [4, 10]: 3.3 to 10.7 µM

COc1ccc(/C=C/c2cc(C)n[nH]2)cc1 [VA-15, (E)-5-(4-methoxystyryl)-3-methyl-1H-Pyrazole]
IC50 [4, 10]: 3.3 to 10.7 µM

COc1cc(CCC(=O)CC(C)=O)ccc1O [VA-16]
IC50 [7]: > 100 µM | activity (inhibition of cell survival) in the tested concentration range ([4]; MTT, concentrations up to 100 μM): no significant activity | morphological characteristics ([5]; concentrations up to 100 μM): no significant change | morphological characteristics ([6]; concentrations up to 100 μM): no significant change

COc1ccc(CCC(=O)CC(C)=O)cc1 [VA-18, 6-(4-methoxyphenyl)hexane-2,4-dione]
IC50 [8]: 50.2 ± 8.9 µM | IC50 at 72 h [9]: 51.2 ± 10.3 µM
